PMC10258837 (Journal of the American Chemical Society, 2021)

Legend:
Mur21 [1] = experiment: amino acid-dependent ATP-PPi exchange, Mur21; format: biochemical, Streptomyces sp. NRRL 30471; conditions: amino acid-dependent ATP-PPi exchange assay; MBP fusion
AnpF orthologs = experiment: amino acid-dependent ATP-PPi exchange, AnpF orthologs; format: biochemical; conditions: amino acid-dependent ATP-PPi exchange assay
AnpE orthologs [2] = experiment: amino acid-dependent ATP-PPi exchange, AnpE orthologs; format: biochemical; conditions: amino acid-dependent ATP-PPi exchange assay
Mur15 [3] = target: T1, Mur15 (Streptomyces sp. NRRL 30471, UniProt F2WUC7); experiment: Mur15 substrate scope; format: biochemical; conditions: for Mur15-catalyzed hydroxylation of free amino acid: LC-MS with authentic hydroxylated standards; for Mur15-catalyzed hydroxylation (substrate conversion): Fe2+, αKG and O2, LC-MS
Summary of the method: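 Mur15 incubated with Fe2+, αKG and O2 plus either a muraymycin substrate purified from Streptomyces sp. NRRL 30475 or a synthetic deaminoribose analogue. Reactions analysed by HPLC against a control without enzyme. Product identity checked by co-injection with authentic hydroxylated standard.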

Mur15 [4] = target: T1, Mur15; experiment: Mur15 single-substrate kinetic analysis and turnover; format: biochemical; conditions: for Km / kcat: single-substrate kinetic analysis with saturating αKG, Michaelis-Menten
Summary of the method: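 Mur15 reaction with Fe2+, αKG and O2 as cofactor and cosubstrates. The native muraymycin substrate, purified from Streptomyces sp. NRRL 30475, is varied for single-substrate kinetics.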

any NRPS = conditions: [14C]NaHCO3; Figure S10
AnpF = experiment: covalent modification by phosphor imaging, AnpF; format: biochemical; conditions: 14C-labelled amino acid
Mur14 = experiment: T domain loading by SDS-PAGE with phosphor imaging, Mur14; format: biochemical, Streptomyces sp. NRRL 30471; conditions: 14C-labelled amino acid; Mur27 with Mur14
holo-SlAnpD(AT) = experiment: covalent modification by phosphor imaging, holo-SlAnpD; format: biochemical, Streptomyces lavendulae subsp. lavendulae strain NRRL B-2775; conditions: 14C-labelled amino acid; phosphor imaging of gels
Mur12 = experiment: T domain loading by SDS-PAGE with phosphor imaging, Mur12; format: biochemical, Streptomyces sp. NRRL 30471; conditions: 14C-labelled amino acid, CoA and Sfp
SadA = conditions: cited from earlier work
AnpI = AnpI substrate test; format: biochemical, Streptomyces lavendulae subsp. lavendulae strain NRRL B-2775; conditions: free (not T domain-bound) substrate
Mur21 [5] = experiment: T domain loading by SDS-PAGE with phosphor imaging, Mur21; format: biochemical, Streptomyces sp. NRRL 30471; conditions: 14C-labelled amino acid, MBP fusion
Mur27 = experiment: amino acid-dependent ATP-PPi exchange, Mur27; format: biochemical, Streptomyces sp. NRRL 30471; conditions: amino acid-dependent ATP-PPi exchange assay; MBP fusion
M. smegmatis = experiment: anti-M. smegmatis activity; format: cell-based; conditions: 8 compared with 3; Table S3
E. coli = experiment: anti-E. coli activity; format: cell-based; conditions: 8 compared with 3; E. coli strain not stated; Table S3
AnpE orthologs [6] = experiment: covalent modification by phosphor imaging, AnpE orthologs; format: biochemical; conditions: 14C-labelled amino acid
SlAnpD(AT) = experiment: amino acid-dependent ATP-PPi exchange, SlAnpD; format: biochemical, Streptomyces lavendulae subsp. lavendulae strain NRRL B-2775; conditions: amino acid-dependent ATP-PPi exchange assay; truncated, lacking the C domain
VioC = VioC hydroxylation; format: biochemical, Streptomyces sp. strain ATCC11861; conditions: free L-Arg; experimental control
Mur16 = conditions: cited from earlier work

CC(C)C[C@H](N)C(=O)O [L-Leu]
A domain activation of amino acid by Mur21 (Mur21 [1]): preferential activity | A domain activation by AnpF orthologs (AnpF orthologs): slight preference | A domain activation by AnpE orthologs (AnpE orthologs [2]): highest activity | Mur15-catalyzed hydroxylation of free amino acid (Mur15 [3]): no peaks corresponding to a hydroxylated product were detected

CO[C@H]1[C@H](O[C@H]([C@H]2O[C@@H](n3ccc(=O)[nH]c3=O)[C@H](O)[C@@H]2O)[C@H](NCCCNC(=O)[C@H](CC(C)C)NC(=O)[C@@H](NC(=O)N[C@H](C(=O)O)C(C)C)[C@@H]2CCN=C(N)N2)C(=O)O)O[C@H](CN)[C@H]1O [compound 3, muraymycin D1]
Km (Mur15 [4]): 600 ± 100 µM | kcat (Mur15 [4]): 0.167 ± 0.017 s⁻¹ | total turnover number (TTN) (Mur15 [4]; with native substrate (3) or unnatural substrate (muraymycin B), estimated): ≥ 800 | Mur15-catalyzed hydroxylation (substrate conversion) (Mur15 [3]): a new peak with a mass corresponding to mono-hydroxylated 3

CSCC[C@H](N)C(=O)O [L-Met]
A domain activation by AnpF orthologs (AnpF orthologs): slight preference | A domain activation by AnpE orthologs (AnpE orthologs [2]): highest activity

N[C@@H](CS)C(=O)O [L-Cys]
A domain activation by AnpF orthologs (AnpF orthologs): slight preference

O=[14C]([O-])O.[Na+] [[^14C]NaHCO3]
radiolabelling of NRPS (any NRPS): inability to radiolabel any NRPS

L-[^14C]Val
covalent modification of AnpF (AnpF): Covalent modification of AnpF was observed | loading of Mur14 (Mur14): not observed

CC(C)C[C@H](NC(=O)[C@@H](NC(=O)N[C@H](C(=O)O)C(C)C)[C@@H]1CCN=C(N)N1)C(=O)NCCCN[C@H](C(=O)O)[C@H](O[C@@H]1O[C@H](CN)[C@@H](O)[C@H]1O)[C@H]1O[C@@H](n2ccc(=O)[nH]c2=O)[C@H](O)[C@@H]1O [compound 4, muraymycin D2]
Mur15-catalyzed hydroxylation (substrate conversion) (Mur15 [3]): mono-hydroxylated

CC(C)[C@H](O)[C@H](N)C(=O)O [(2S,3S)-2, (2S,3S)-β-OH-Leu]
A domain activation of amino acid by Mur21 (Mur21 [1]): inactive

L-[^14C]Arg
covalent modification of holo-SlAnpD(AT) (holo-SlAnpD(AT)): covalently modified | loading of Mur12 T domain (Mur12): A faint band corresponding to the molecular weight of Mur12 was detected

CC(C)C[C@H](NC(=O)CCC(=O)O)C(=O)O [N-succinyl-L-Leu]
conversion by SadA to hydroxylated product (SadA): hydroxylated product with (2S,3R)-stereochemical configuration

N=C(N)NCCC[C@H](NC(=O)NC(Cc1ccccc1)C(=O)O)C(=O)O (stereo partly drawn) [compound 11, L-Phe-(C=O)-L-Arg]
conversion by AnpI (AnpI): No product was observed

N[C@@H](Cc1ccccc1)C(=O)O [L-Phe]
A domain activation by AnpF orthologs (AnpF orthologs): slight preference

N[C@@H](Cc1c[nH]c2ccccc12)C(=O)O [L-Trp]
A domain activation by AnpF orthologs (AnpF orthologs): no activity

CC[C@H](C)[C@H](N)C(=O)O [L-Ile]
A domain activation by AnpF orthologs (AnpF orthologs): slight preference | A domain activation by AnpE orthologs (AnpE orthologs [2]): very low activity

CC(=O)N[C@@H](CC(C)C)C(=O)O [N-acetyl-L-Leu]
conversion by SadA to hydroxylated product (SadA): hydroxylated product with (2S,3R)-stereochemical configuration

L-[^14C]Leu
self-loading of Mur21 (Mur21 [5]): not observed

α-MAPI [compound 9]
conversion by AnpI (AnpI): Neither, however, were converted to a product

CO[C@H]1[C@H](O[C@H]([C@H]2O[C@@H](n3ccc(=O)[nH]c3=O)[C@H](O)[C@@H]2O)[C@H](NCCCNC(=O)[C@@H](NC(=O)[C@@H](NC(=O)N[C@H](C(=O)O)C(C)C)[C@@H]2CCN=C(N)N2)[C@@H](OC(=O)CCCCC(C)C)C(C)C)C(=O)O)O[C@H](CN)[C@H]1O [muraymycin B6]
Mur15-catalyzed hydroxylation (substrate conversion) (Mur15 [3]): mass consistent with a mono-hydroxylated product

CO[C@H]1[C@H](O[C@H]([C@H]2O[C@@H](n3ccc(=O)[nH]c3=O)[C@H](O)[C@@H]2O)[C@H](NCCCNC(=O)[C@@H](NC(=O)[C@@H](NC(=O)N[C@H](C(=O)O)C(C)C)[C@@H]2CCN=C(N)N2)[C@@H](OC(=O)CCCCCCC(C)C)C(C)C)C(=O)O)O[C@H](CN)[C@H]1O [muraymycin B2]
Km (Mur15 [4]): 930 µM | kcat (Mur15 [4]): 0.108 ± 0.0083 s⁻¹ | drop in catalytic efficiency when compared with 3 (Mur15 [4]; with respect to muraymycin B2, saturating αKG): ~ 2 -fold | Mur15-catalyzed hydroxylation (substrate conversion) (Mur15 [3]): mass consistent with a mono-hydroxylated product

N[C@@H](Cc1c[nH]cn1)C(=O)O [L-His]
A domain activation by AnpF orthologs (AnpF orthologs): slight preference

CC(C)[C@H](N)C(=O)O [L-Val]
A domain activation of amino acid by Mur27 (Mur27): relatively low activity yet with modest specificity | A domain activation by AnpF orthologs (AnpF orthologs): slight preference | A domain activation by AnpE orthologs (AnpE orthologs [2]): very low activity

CO[C@H]1[C@H](O[C@H]([C@H]2O[C@@H](n3ccc(=O)[nH]c3=O)[C@H](O)[C@@H]2O)[C@H](NCCCNC(=O)[C@@H](NC(=O)[C@@H](NC(=O)N[C@H](C(=O)O)C(C)C)[C@@H]2CCN=C(N)N2)[C@@H](O)C(C)C)C(=O)O)O[C@H](CN)[C@H]1O [compound 8, muraymycin C1]
effect of conversion of 3 to 8 on anti-M. smegmatis activity (M. smegmatis): minimal effect | effect of conversion of 3 to 8 on E. coli activity (E. coli): minimal effect | Mur15-catalyzed hydroxylation (substrate conversion) (Mur15 [3]): remained unchanged

L-[^14C]Phe
covalent modification of AnpE orthologs (AnpE orthologs [6]): covalent modification of the AnpE orthologs was detected

N=C(N)NCCC[C@H](N)C(=O)O [L-Arg]
A domain specificity of SlAnpD(AT) (SlAnpD(AT)): high specificity | hydroxylation by VioC (VioC): shown to hydroxylate free L-Arg | conversion by AnpI (AnpI): 1 was not detected | Mur15-catalyzed hydroxylation of free amino acid (Mur15 [3]): no peaks corresponding to a hydroxylated product were detected | hydroxylation by Mur16 (Mur16): did not hydroxylate L-Arg

CO[C@H]1[C@H](O[C@H]([C@H]2O[C@@H](n3ccc(=O)[nH]c3=O)[C@H](O)[C@@H]2O)[C@H](NCCCNC(=O)[C@@H](NC(=O)[C@@H](NC(=O)N[C@H](C(=O)O)C(C)C)[C@@H]2CCN=C(N)N2)[C@@H](OC(=O)CCCCCCCCCCCCN(O)C(=N)N)C(C)C)C(=O)O)O[C@H](CN)[C@H]1O [muraymycin A1]
Mur15-catalyzed hydroxylation (substrate conversion) (Mur15 [3]): mass consistent with a mono-hydroxylated product
